Laboratory results published in the EternaBench riboswitch data.

Test system: MS2 coat protein
Assay: apparent Kd, MS2 coat protein; higher = weaker binding; RNA-MaP array; FMN 200 µM where present
In short: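 Apparent Kd: the median of filtered binding-curve fits from single clusters. Designs were transcribed on Illumina sequencing-chip clusters by stalled E. coli RNA polymerase and titrated with SNAP-549-labelled MS2 coat protein from 0.7 or 1.5 nM, doubling to 3 µM, in 100 mM Tris-HCl pH 7.5, 80 mM KCl, 4 mM MgCl2, BSA, DTT, yeast tRNA and Tween-20. Each series ran without and then with constant ligand, and green signal was normalised to red-channel RNA signal and control-cluster median Fmax.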

[1] = designed as: OFF switch for flavin mononucleotide, no ligand
[2] = ligand present: flavin mononucleotide, designed as: OFF switch for flavin mononucleotide
[3] = designed as: ON switch for flavin mononucleotide, no ligand
[4] = ligand present: flavin mononucleotide, designed as: ON switch for flavin mononucleotide

| Sequence | apparent Kd [1] | apparent Kd [2] | apparent Kd [3] | apparent Kd [4] |
| --- | --- | --- | --- | --- |
| UUAGCAACAUGAGGAUCACCCAUGUAGGAUAUCGCUAUUGUAAUCAUGAAACAUGAUUACAAUAGCGAGAAGGACAUAUGCUUU | 0.0139 µM | 0.0149 µM | – | – |
| UUAGGCGACCAGAAGGGUGACAUGAGGAUCACCCAUGUAGAUGUGUUCCCGCUUGGGAGCCGUCCACAGGAUAUGGUUGGUUAG | – | – | 0.0357 µM | 0.0168 µM |
| UUAUACAUUCGAGGAUAUCGGAGAGAAAUCUUUCGAGAAGGCGAUUCAUGAUGUAUUAUCCUGGACAUGAGGAUCACCCAUGUA | – | – | 0.0968 µM | 0.0769 µM |
| UUAUACAUUCGAGGAUAUCGGUGAGAAAUCUUUCGAGAAGGCGAUUCAUGAUGUAUUAUCCUGGACAUGAGGAUCACCCAUGUA | – | – | 0.148 µM | 0.0925 µM |
| UUAUAUAGUGUGAGGAUAUGCUGGUCCUUGGAUCAGCAGAAGGCACAUGAGGAUCACCCAUGUAGUUUAUUUUU | 0.0255 µM | 0.144 µM | – | – |
| UUAUGUAUUGUAGGAUAUCACAAGUUAUGUAUUAUAAUUGUAAUUUUGUAAUGAGAAGGACAUAUACAUGAGGAUCACCCAUGU | 0.0189 µM | 0.0149 µM | – | – |
| UUAUGUGUCGUAGGAUAUCAUUAGAUUUGUAAUUUAAUUGUAAUUUACAUAUGAGAAGGACGUAUACAUGAGGAUCACCCAUGU | 0.0255 µM | 0.0359 µM | – | – |
| UUAUUAAGUGUGAGGAUAUGCUGGUCCUUGGAUCAGCAGAAGGCACAUGAGGAUCACCCAUGUACAAUAUAUUA | 0.0385 µM | 0.251 µM | – | – |
| UUAUUACAUGAGGAUCACCCAUGUGAGGAUAUCGAUGUAACUAGCAGCGUGCGGGACUCGAGAAGGCACUUGGA | 0.0611 µM | 0.144 µM | – | – |
| UUAUUAUAUGUAGGAUAUGCAUAUUAUUAUUAUGCAGAAGGACAUGAGGAUCACCCAUGUAUAUUAUUAUUAUAUAUUGUAUAU | 0.0278 µM | 0.0432 µM | – | – |
| UUAUUAUAUGUAGGAUAUGCAUAUUAUUAUUGUGCAGAAGGACAUGAGGAUCACCCAUGUAUAUUAUUAGUAUAUAUUAUAUAU | 0.0185 µM | 0.0192 µM | – | – |
| UUAUUCUAUAUAGGAUAUUGAUGCAAUUUACCUCAAGAAGGAUAUACAUGAGGAUCACCCAUGUUGGAUAGGGUUAGUUUGUUU | – | – | 0.0794 µM | 0.0765 µM |
| UUAUUGGUAGUGAGGAUAUCGGUUUGAUAGAUAUUCGAGAAGGCACAUGAGGAUCACCCAUGUAAGAUUGGGAA | 0.201 µM | 0.196 µM | – | – |
| UUAUUGUGAGGAUAUCAGGUGUGCUAGCGUACUGGUACAUCUGAGAAGGCACAUGAGGAUCACCCAUGUUUCUU | 0.0234 µM | 0.0669 µM | – | – |
| UUAUUUUAAUGAGGAUAUAUACAACAUGAGGAUCACCCAUGUACCCAUGUAGUAGAAGGCAUAAUUUUUGAUAAUAACAUAACU | – | – | 0.0495 µM | 0.0316 µM |
| UUAUUUUUACAGAAGGUUUAAUACUAUGUAUGAGAAGGAUAUGUAACAUGAGGAUCACCCAUGUUUUAUUUAUAUGAGGUUCGU | 0.0138 µM | 0.0125 µM | – | – |
| UUCAAGUUGCGAGGAUAUCGUGUUAACAUGAGGAUCACCCAUGUAAAGGUUUAUUAAAUAAUCUUCGAGAAGGCGCUUAAUGUA | – | – | 0.0241 µM | 0.0208 µM |
| UUCAGCUCGUGAGGAUAUACAUGUGCUGGAAACAGCACUAUUAAAUUCACAUGAGGAUCACCCAUGUAGAAGGCACGAGCUGAG | 0.0154 µM | 0.0187 µM | – | – |
| UUCAUGUUGCGAGGAUAUCGUGUUAACAUGAGGAUCACCCAUGUAUAGGUUUAUUAAUUAGUUUUCGAGAAGGCGCUUUUAGUA | – | – | 0.215 µM | 0.158 µM |
| UUCCGGGUGCAGAAGGGAUAGGCCUAUUUUCGUGGUAUCCAAACCUUACAUGAGGAUCACCCAUGUCAGGAUAUGCCCACGGAA | 0.00493 µM | 0.00472 µM | – | – |
| UUCCUCACUUCUUUGACUCACAUGAGGAUCACCCAUGUAAUAUAGGAUAUGCAUUUUAUUUCUUUGCAGAAGGAUAUUAGUUUU | 0.0448 µM | 0.141 µM | – | – |
| UUCGCUAAGGUGUAGCGAGACUUGCAAGAAGGGUGAAGAACAUGAGGAUCACCCAUGUAAUCCUUACAGGAUAUUGCUUGACGA | – | – | 0.273 µM | 0.0331 µM |
| UUCGGCGCAGGAUAUGCAGUUCUGUGUUGAAUCGGCGCGGGACAUGAGGAUCACCCAUGUAGAAGGGUGUUGGG | 0.374 µM | 0.239 µM | – | – |
| UUCGUGCAGCUUAGCUGUACGCGUACAUGAGGAUCACCCAUGUAGGAUAUGGUAGGCAAAGCUUACUAGAAGGAUAUAGUGAUC | 0.129 µM | 0.144 µM | – | – |
| UUCGUGCAGCUUUGCUGUACGCGUACAUGAGGAUCACCCAUGUAGGAUAUGGUACGCGUUGCGUGCUAGAAGGAUAUGGAGAGG | 0.0184 µM | 0.0229 µM | – | – |
| UUCGUGUAAGGAUAUACGACCCAUCCCAUUGGGAUGGGCACGUAGAAGGUACAUGAGGAUCACCCAUGUGCUCC | 0.0268 µM | 0.167 µM | – | – |
| UUCUUUCCUCAUGUACAUGAGGAACAUGAGGAUCACCCAUGUAGAAGGAUUUCAAUUAAAUUAAAAUAGGAUAUACAUCUAUUU | 0.0104 µM | 0.00934 µM | – | – |
| UUCUUUCCUCAUGUACAUGAGGAACAUGAGGAUCACCCAUGUAGAAGGAUUUCCCUUAAAUUAAAAUAGGAUAUACAUAUAUUU | 0.0279 µM | 0.0247 µM | – | – |

| Sequence | apparent Kd [1] | apparent Kd [2] | apparent Kd [3] | apparent Kd [4] |
| --- | --- | --- | --- | --- |
| UUGAUAAGGAGAGGAUAUUGACAUGAGGAUCACCCAUGUACAUGGGAGUAUUUACUGAAUUCUUACGAGAAGGCUUACAUAUUU | 0.165 µM | 0.115 µM | – | – |
| UUGCCUCAGAACAUGAGGAUCACCCAUGUGCUGCGGGCAACGUAGGAUAUGAUGGUGUGACACCGUCAGAAGGAUGAUGGUACC | – | – | 0.00597 µM | 0.00605 µM |
| UUGCGGUAGGAGAAGGACAGAGGCGGAAACACAAACAUGAGGAUCACCCAUGUAGGAUAUCCUACCUAACGCGGAUCCCUCCAG | 0.0111 µM | 0.0346 µM | – | – |
| UUGCUACAUGAGGAUCACCCAUGUCAGGAUAUUGUCUAUACCGUGGAAGCUGUGUCGAUAAGAAGGGACUGUCU | 0.0241 µM | 0.0416 µM | – | – |
| UUGGACGUCCUAGGAUAUGUAGGAUAUUCCUACAUGAGGAUCACCCAUGUUGACAUGGAAGAAGGACAGAAGGACGAUGUCCAU | – | – | 0.551 µM | 0.0713 µM |
| UUGGACGUCGAAGGAUAUGUAGGAUAUUCCUACAUGAGGAUCACCCAUGUUGACAUGGAAGAAGGACAGAAGGACGAUGUCCAU | – | – | 0.479 µM | 0.00678 µM |
| UUGGACGUCGUAGGAUAUGUACGAUAUUCCUACAUGAGGAUCACCCAUGUUGACAUGGAAGAAGGACAGAAGGACGAUGUCCAU | – | – | 0.0055 µM | 0.00487 µM |
| UUGGACGUCGUAGGAUAUGUAGGAUAUUCCUACAUGAGGAUCACCCAUGUCGACAUGGAAGAAGGACAGAAGGACGAUGUCCAU | – | – | 0.238 µM | 0.00422 µM |
| UUGGACGUCGUAGGAUAUGUAGGAUAUUCCUACAUGAGGAUCACCCAUGUUAACAUGGAAGAAGGACAGAAGGACGAUGUCCAU | – | – | 0.326 µM | 0.00476 µM |
| UUGGACGUCGUAGGAUAUGUAGGAUAUUCCUACAUGAGGAUCACCCAUGUUGACAUGGAAGAAGGACAGUAGGACGAUGUCCAU | – | – | 0.251 µM | 0.00802 µM |
| UUGGACGUCGUAGGAUAUGUAGGAUAUUCCUACAUGAGGAUCACCCAUGUUGACAUGGAAGAUGGACAGAAGGACGAUGUCCAU | – | – | 0.983 µM | 0.0421 µM |
| UUGGACGUCGUAGGAUAUUUAGGAUAUUCCUACAUGAGGAUCACCCAUGUUGACAUGGAAGAAGGACAGAAGGACGAUGUCCAU | – | – | 0.0241 µM | 0.00823 µM |
| UUGGAUAUCACAGGAUAUGCUAAGGAUACCUUAGCAGAAGGGUGAUCCAUCCUAUGGCUGUACAUGAGGAUCACCCAUGUGUCA | – | – | 0.246 µM | 0.0736 µM |
| UUGGUAUCUGCAGGAUAUUGUAUUUUAAUACUUCAAGAAGGGCAUUACAUGAGGAUCACCCAUGUUUACAUGGUCAUAUUAGUU | 0.0261 µM | 0.0208 µM | – | – |
| UUGGUUGUCGUAGGAUAUGUAGGAUAUUCCUACAUGAGGAUCACCCAUGUUAGCAUGGAAGAAGGACAGAAGGACGAUGACCAU | – | – | 1.01 µM | 0.0169 µM |
| UUGUACAUAGGAUAUAGUUGUUUGUACAUGAGGAUCACCCAUGUUAUGUAUGUUUUGUUUCUAGAAGGAUGUUGAU | 0.0502 µM | 0.0389 µM | – | – |
| UUGUUACGAUUAGGAUAUUAUUGAUUGGACAGUAUGAUUUACAUGAGGAUCACCCAUGUUACUUUUAAGAAGGAAUCGUAUUAU | 0.0209 µM | 0.0172 µM | – | – |
| UUGUUAGGGAGAGGAUAUUGACAUGAGGAUCACCCAUGUAUUUGGGAGUGUUUACUGAAUUCUUACGAGAAGGCUUACGAAAUU | 0.329 µM | 0.246 µM | – | – |
| UUGUUAUAUGUAGGAUAUGCAUAUUAUUAUUAUGCAGAAGGACAUGAGGAUCACCCAUGUAUAUUAUUAUUAUAUGUUAUAUAU | 0.0238 µM | 0.0298 µM | – | – |
| UUGUUAUAUGUAGGAUAUGCAUAUUAUUAUUAUGCAGAAGGACAUGAGGAUCACCCAUGUGUAUUAUUAUUAUAUAUUAUAUAU | 0.0232 µM | 0.0332 µM | – | – |
| UUGUUGUCAGGAUAUCGUUAAUUUAAUUGUUUGUAUUAGUUCGAGAAGGGACAUGAGGAUCACCCAUGUUUUUU | 0.0256 µM | 0.0515 µM | – | – |
| UUGUUGUGAGUAAGGAUAUGAUGCAGGAAACUGCGUCAGAAGGUACAUGAGGAUCACCCAUGUUAAUUUUGUUU | 0.0168 µM | 0.0235 µM | – | – |
| UUUAAGUCAGGAUAUCGUUAAUUUAAUUAUUUGUUUUAGUUCGAGAAGGGACAUGAGGAUCACCCAUGUAAUUU | 0.0388 µM | 0.0418 µM | – | – |
| UUUACAUGAGGAUCACCCAUGUCUUGAAAGAUUAGUUCUGGUGAGGAUAUACAUGAUAAAGAAUUGUAGAAGGCACUGGGUACA | – | – | 0.113 µM | 0.0331 µM |
| UUUACAUGAGGAUCACCCAUGUUUAGAAAGAUUAAUUUAAGUGAGGAUAUACAUAAUAAUAAAUUGUAGAAGGCACUGGGUACA | – | – | 0.0193 µM | 0.0206 µM |
| UUUACGAAAGUCGAACGAUGUAGCAGAAGGACAUGAGGAUCACCCAUGUCAGCUGUAACAGCCAUGUAGGAUAUGCUACAUCCC | 0.00524 µM | 0.00649 µM | – | – |
| UUUAGUUUAGGAUAUGUAGACAUUAACAUGAGGAUCACCCAUGUAGAUCCUGAAUUGACUACAGAAGGAAGCAUUU | 0.248 µM | 0.446 µM | – | – |
